The results in this text go back to PubChem BioAssay AID1885 (Broad Institute, 2009).

“And” between values parts separate entries of the source, which are not always exact repeats. Equal entries are not always repeated. Screen size: about 300,000 compounds; about 4,400 (1.5%) were called active.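 Rule for the calls: active = mean inhibition across valid replicates above about 55% (limit read from the data); inconclusive = mean below that limit but half or more replicates reach it; inactive = mean below it, under half of replicates reach it.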 The entries come from a sample that favours actives as a whole. Some compounds were tested as several samples or in several runs, with calls that do not always agree.

The nature of this assay: inhibitors of intracellular T. cruzi growth, primary screen, luminescence, NIH3T3 host cells (AID 1885).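 Note: signal also drops with host cell toxicity which is not excluded here; 0% = plate median of DMSO wells and 100% = zero luminescence signal; higher percent means less beta-gal luminescence so fewer parasites.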 The conditions noted are these: T. cruzi beta-gal in NIH3T3, luminescence, 90 h; stronger effect = higher value; concentration not given here. In short, it runs like this:
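Incubation – ≥90 h infection period, 3 h prior cell attachment · System – NIH/3T3 fibroblasts plus reporter T. cruzi · Doses – compound pinned at 50 nL/well, DMSO · Read-out basis – percent inhibition of parasite-derived β-gal signal · Signal – luminescent β-galactosidase signal after 60 min lysis · Also added – 5000 T. cruzi trypomastigotes/well · Medium – Low-serum DMEM with 2% FBS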
With `COc1cc(C(=O)N2CCN(C3CCC(C)CC3)CC2)cc(OC)c1OC` (configuration not stated), the inhibition was 25.8% (inactive).

Regarding `CC(=O)c1ccc(NC(=O)c2sc3nc4n(c(=O)c3c2C)CCCCC4)cc1`, the inhibition was -12.8% (inactive).

On to `O=C(N/N=C/c1ccc([N+](=O)[O-])o1)c1cn(-c2ccccc2)nc1-c1ccc(F)cc1`, for which the inhibition is 69.4% (active).

As for `CCN1CCN(CCNC(=O)c2ccc3c(c2)NC(=O)/C(=C\c2ccc(OC)c(OC)c2)S3)CC1`, the inhibition is 11.8% (inactive).

With `COCCCNC(NC(=O)c1ccc(OC)cc1)C(Cl)(Cl)Cl` (configuration not stated), the inhibition is -20.9% (inactive).

For `CN1C(C(=O)NCC2CC2)CC2Cn3c(nc4ccccc43)C21` (configuration not stated), the inhibition is -19% (inactive).

With `O=S(=O)(O)Oc1c[nH]c2ccccc12`, the inhibition was -8.75% (inactive).

For `COc1cc(C(=O)NNC(=O)c2ccc(S(=O)(=O)N3CCCCC3)cc2)cc(OC)c1OC`, the inhibition was -12.8% (inactive).

For `CCCn1nc(C(=O)NNC(=O)CSCC(=O)Nc2cc(C)on2)c2ccccc2c1=O`, the inhibition was -11.5% (inactive).

Regarding `O=C(NCCCn1ccnc1)c1ccccc1F`, the inhibition was 7.44% (inactive).

`Cc1cc(C)c2[nH]c(=O)c(CN(Cc3ccccc3)C(=S)NCCCN(C)C)cc2c1`: the inhibition was 59.1% (active).

For the compound `CC(C)(C)n1cnnc1Sc1ccc([N+](=O)[O-])cn1`, the inhibition is -5.35% (inactive).

On to `CC1(C)CC(N2CCN(C(c3ccccc3)c3ccccc3)CC2)=CC(=[N+]2CCCCC2)C1`, for which the inhibition is 63.6% (active).

As to `CC1CCCCN1S(=O)(=O)c1ccc(S(=O)(=O)N(CC(=O)Nc2ccccc2)Cc2cccs2)cc1` (configuration not stated), the inhibition was 57.2% (active).

With `COc1cc(/C=C2/SC(=S)N(Cc3ccccc3)C2=O)cc(OC)c1O`, the inhibition is -5.6% (inactive).

For the compound `O=C(O)CN1CCN(C(c2ccccc2)c2ccccc2)CC1`, the inhibition is -9.78% (inactive).

For the compound `CN(N)c1nc(N2CCCC2)nc(N2CCCC2)n1`, the inhibition was -9.95% (inactive).

For `CC(C)(C)N1C(=O)[C@H]2[C@@H](c3ccc(Br)cc3)N3C(=O)N(c4cccc(Cl)c4)C(=O)[C@@]3(C)[C@H]2C1=O`, the inhibition was -6.33% (inactive).

As to `CN(C)CCCNC(=O)/C=C/c1ccc(OCc2c(F)cccc2Cl)cc1`, the inhibition is 55.5% (active).

Turning to `Cc1ncn(C23CC4CC(CC(O)(C4)C2)C3)n1`, the inhibition was 5.6% (inactive).

In the case of `COc1ccc2ccccc2c1/C=N/NC(=O)c1cc(C)[nH]n1`, the inhibition is -14.2% (inactive).

Turning to `C=CC1=C(C(=O)O)N2C(=O)[C@@H](NC(=O)/C(=N/OCC(=O)O)c3csc(N)n3)[C@H]2SC1`, the inhibition is -7.4% (inactive).

Regarding `OC(COc1cccc2ccccc12)CN1CCN(c2ccccn2)CC1` (configuration not stated), the inhibition is -13.7% (inactive).

Consider `COc1ccc(C(CNC(=O)c2cccc(NS(=O)(=O)c3ccc(C)c(F)c3)c2)N2CCCC2)cc1` (configuration not stated), for which the inhibition is -13.1% (inactive).

As for `CC(=O)Nc1ccc(NC(=O)COc2ncnc3ccccc23)cc1`, the inhibition is -17.1% (inactive).

Consider `COc1ccc(NC(=O)CCS(=O)(=O)c2cc3c(cc2Cl)NC(=O)CO3)cc1OC`, for which the inhibition is 1.37% (inactive).

In the case of `COc1ccc(CCN(C)C(=O)C2CCCN(Cc3ccc(OC)c(OC)c3)C2)cc1OC` (configuration not stated), the inhibition is 66.2% (active) and 34.7% (inactive).

For the compound `CC12CCC(=O)N1C(C(=O)Nc1ccc(F)c(F)c1F)CS2` (configuration not stated), the inhibition is -7.75% (inactive).

Regarding `O=C(CNC(=O)c1cccnc1)N/N=C/c1cccnc1`, the inhibition is -1.7% (inactive).

With `COc1cccc(COc2ccc(N(C)S(=O)(=O)c3ccccc3)cc2)c1`, the inhibition is 9.64% (inactive).

For `COc1ccccc1CN1CCCC(N2CCN(c3ccc(F)cc3)CC2)C1` (configuration not stated), the inhibition is 57.3% (active).

In the case of `CN(C)CCCN(C(=O)c1ccc(S(=O)(=O)N2CCCc3ccccc32)cc1)c1nc2ccc(F)cc2s1`, the inhibition is 22.9% (inactive).

Turning to `CCOC(=O)c1sc(=S)n2c1[nH]c(=O)c1ccc(C(=O)OC)cc12`, the inhibition is 4.87% (inactive).

With `Cc1ccc(-c2cn(S(=O)(=O)c3cccc([N+](=O)[O-])c3)nc2N)cc1`, the inhibition was 63.5% (active).

`COc1ccc(NC(=O)N2CCCC(C(=O)Nc3ccccc3OC)C2)cc1` (configuration not stated): the inhibition was -10.9% (inactive).

For the compound `CN1CCN(c2ccc(NC(=O)c3ccccc3)cc2)CC1`, the inhibition was -2.93% (inactive).

For `OCC1(Cc2ccccc2)CCN(Cc2cc3ccccc3o2)CC1`, the inhibition is 16.6% (inactive).

In the case of `CC(C)CC(O)C1CCN(C(=O)CCc2nnc(-c3ccc4c(c3)OCO4)o2)CC1` (configuration not stated), the inhibition is 3.35% (inactive).

On to `CCCCN(C(=O)c1ccc(S(=O)(=O)N2CCOCC2)cc1)C1CCS(=O)(=O)C1` (configuration not stated), for which the inhibition is -3.57% (inactive).

With `CCOc1ccc(-n2c(SCC(=O)OC)nc3sc4c(c3c2=O)CCN(C)C4)cc1`, the inhibition is 5.98% (inactive).

On to `COc1ccc(S(=O)(=O)N(CC(=O)N/N=C/c2ccccc2C(=O)O)c2ccccc2OC)cc1`, for which the inhibition is 20.6% (inactive).

Consider `Cc1cc(C)nc(S/C=C/C(=O)c2ccccc2)n1`, for which the inhibition was 12% (inactive).

For `COc1cc(C(=O)NCC(=O)NCCSc2ccc(Br)cc2)cc(OC)c1OC`, the inhibition was -6.77% (inactive).

For the compound `CC(Sc1nnc(-c2ccccc2F)n1C1CC1)C(N)=O` (configuration not stated), the inhibition is -10.8% (inactive).

In the case of `COc1cccc2sc(Nc3nc(C)c(C(C)=O)s3)nc12`, the inhibition is 89.1% (active).

Regarding `O=C(Nc1ccc(N2CCCCC2)cc1)c1cc(S(=O)(=O)N2CCOCC2)ccc1F`, the inhibition is 22.8% (inactive).

For the compound `Cc1ccccc1C(=O)NNC(=O)CN1C(=O)c2ccccc2C1=O`, the inhibition is -15.4% (inactive).

On to `CN(CCOc1ccccc1)C(=O)c1cc(COc2c(F)cccc2F)on1`, for which the inhibition was -2.25% (inactive).

Regarding `Cc1ccc(S(=O)(=O)N2CCN(C(=O)c3ccccc3-c3nc4ccccc4s3)CC2)c(C)c1`, the inhibition was -3.66% (inactive).

Turning to `CC(=O)c1ccc(S(=O)(=O)N2CCN(c3nc4c(C)c(C)ccc4cc3C#N)CC2)cc1`, the inhibition is 63.6% (active).

Regarding `CCCCCCCCCCOC(=O)Cn1c(COc2ccc(C)cc2)[n+](C)c2ccccc21`, the inhibition was 46.2% (inactive).

For the compound `O=C(O)c1ccccc1CSc1nc2ccccc2s1`, the inhibition is -11.7% (inactive).

In the case of `Cc1c(NC(=O)C(C)OC(=O)c2c3c(nc4ccccc24)CCC(C)C3)c(=O)n(-c2ccccc2)n1C` (configuration not stated), the inhibition is -9.27% (inactive).

For the compound `Cc1ccc(C)c(NC(=S)NNC(=O)c2csc(C)c2)c1`, the inhibition is 6.88% (inactive).

As to `CC(C)CCNc1nc(N2CCCC2)c2c(c1C#N)CCN(C)C2`, the inhibition was 58.4% (active).

In the case of `O=C(Cc1c(F)cccc1Cl)Nc1ncc([N+](=O)[O-])s1`, the inhibition was 50.4% (inactive).

With `O=C(Nc1ccc(S(=O)(=O)N2CCCC2)cc1Cl)C1=COCCO1`, the inhibition is -14.4% (inactive).

In general, inhibition refers to the relative decrease from the control value, in per cent.
